We go through 13 compounds from PubChem BioAssay AID463076 (The Scripps Research Institute Molecular Screening Center, 2010).

Active and inactive are the calls of the source.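 The calls were made as follows: active = compounds blocking FLT3 kinase activity with IC50 at or below 1000 nM; inactive = IC50 above 1000 nM.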

Receptor-type tyrosine-protein kinase FLT3 (Homo sapiens), sequence (P36888 whole entry, looked up): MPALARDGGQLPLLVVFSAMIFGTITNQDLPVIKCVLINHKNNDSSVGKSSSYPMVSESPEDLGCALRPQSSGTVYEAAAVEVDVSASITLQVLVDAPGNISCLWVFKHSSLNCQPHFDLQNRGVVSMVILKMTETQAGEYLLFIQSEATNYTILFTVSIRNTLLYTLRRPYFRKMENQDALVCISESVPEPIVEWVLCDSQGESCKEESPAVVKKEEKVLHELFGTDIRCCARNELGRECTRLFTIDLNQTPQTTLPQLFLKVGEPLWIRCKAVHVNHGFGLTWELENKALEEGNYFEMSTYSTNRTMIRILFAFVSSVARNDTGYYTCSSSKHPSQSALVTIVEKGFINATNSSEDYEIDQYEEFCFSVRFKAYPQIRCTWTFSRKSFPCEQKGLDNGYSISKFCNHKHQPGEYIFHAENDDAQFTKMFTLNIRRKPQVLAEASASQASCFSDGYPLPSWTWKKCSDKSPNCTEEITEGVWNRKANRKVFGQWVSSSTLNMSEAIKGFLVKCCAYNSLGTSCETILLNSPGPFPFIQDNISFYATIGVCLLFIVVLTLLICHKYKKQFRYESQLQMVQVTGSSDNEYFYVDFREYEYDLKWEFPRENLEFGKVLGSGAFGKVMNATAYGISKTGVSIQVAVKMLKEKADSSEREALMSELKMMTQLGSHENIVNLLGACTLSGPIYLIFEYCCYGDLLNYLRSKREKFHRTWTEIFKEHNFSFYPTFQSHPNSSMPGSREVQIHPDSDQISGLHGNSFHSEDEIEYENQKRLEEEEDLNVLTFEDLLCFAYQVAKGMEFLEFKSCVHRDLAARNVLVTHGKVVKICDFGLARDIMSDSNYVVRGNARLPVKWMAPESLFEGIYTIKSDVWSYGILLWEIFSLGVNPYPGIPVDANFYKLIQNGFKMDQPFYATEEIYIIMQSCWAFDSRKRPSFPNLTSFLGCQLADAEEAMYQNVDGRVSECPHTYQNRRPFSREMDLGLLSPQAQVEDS

This assay addresses Receptor-type tyrosine-protein kinase FLT3 (Homo sapiens) (UniProt P36888). The experiment in a line: FLT3 kinase inhibition, late-stage follow-up, selectivity assay for CK1d inhibitor project, biochemical, radioactive 33P-ATP, powder samples (AID 463076). As to conditions: purified FLT3, 33P-ATP Abltide filter-binding assay. A digest of the protocol: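 System: Kinase enzyme in a cell-free radiometric reaction | Times: Kinase reaction 120 min at room temperature | Detection: Filter binding of 33P radioactivity incorporated into peptide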
In general, IC50 refers to the concentration that inhibits the measured activity by half. For `CC(C)n1cnc2c(NCc3nc4c([N+](=O)[O-])cccc4[nH]3)nc(N3CCOCC3)nc21`, the IC50 result is “inactive”. As to `FC(F)(F)c1ccc2nc(CNc3nc(N4CCOCC4)nc4c3ncn4-c3ccsc3)[nH]c2c1`, the IC50 is 509 nM. With `N#Cc1ccc2nc(CNc3nc(N4CCOCC4)nc4c3ncn4-c3ccsc3)[nH]c2c1`, the IC50 was 62 nM. `Clc1ccc2nc(CNc3nc(N4CCOCC4)nc4c3ncn4-c3ccsc3)[nH]c2c1`: the concentration for half-maximal inhibition (IC50) is 301 nM. Turning to `Cc1ccnc(NC(=O)CCCOc2cc(=O)n(C)c3ccccc23)c1`, the IC50 result was “inactive”. Consider `c1ccc2[nH]c(CNc3nc(N4CCOCC4)nc4c3ncn4-c3ccsc3)nc2c1`, for which the IC50 is 100 nM. Regarding `O=[N+]([O-])c1cccc2[nH]c(CNc3nc(N4CCOCC4)nc4c3ncn4-c3ccsc3)nc12`, the IC50 was 305 nM. Turning to `COc1ccc2nc(CNc3nc(N4CCOCC4)nc4c3ncn4-c3ccsc3)[nH]c2c1`, the 50% inhibitory concentration (IC50) is 14 nM. For `CCOC(=O)c1cccc2[nH]c(CNc3nc(N4CCOCC4)nc4c3ncn4-c3ccsc3)nc12`, the IC50 was 548 nM. The same measure for `O=[N+]([O-])c1ccc2nc(CNc3nc(N4CCOCC4)nc4c3ncn4-c3ccsc3)[nH]c2c1`: 240 nM; for `Fc1ccc2nc(CNc3nc(N4CCOCC4)nc4c3ncn4-c3ccsc3)[nH]c2c1`: 79 nM. As for `FC(F)(F)c1cccc2[nH]c(CNc3nc(N4CCOCC4)nc4c3ncn4-c3ccsc3)nc12`, the IC50 was 262 nM. For `c1ccc2cc3[nH]c(CNc4nc(N5CCOCC5)nc5c4ncn5-c4ccsc4)nc3cc2c1`, the IC50 was 975 nM.
